Laboratory results reported in publication PMC5538437 (Genes & Development, 2017).
Values belong to the molecule of their own block, whether it stands above or below them.

Key:
[1] = system: R-Luc-ARE-A90-MALAT1 reporter; assay type: cell-based, human; settings: λN-HA-TTPΔNIM with GFP-GYF2 and/or λN-HA-4EHP, GYF1/2-null HEK293T cells
Method in brief: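 Wild-type and GYF1/2-null HEK293T cells received 1 µg R-Luc-ARE-A90-MALAT1 reporter and 0.25 µg F-Luc-GFP control. Where indicated, they also received 50 ng λN-HA-TTPΔNIM, 0.2 µg GFP-MBP, 1 µg GFP-GYF2 (wild type or C*) and 0.5 µg λN-HA-4EHP. Dual luciferase was measured 2 d post-transfection. R-Luc/F-Luc was set to 100% without TTP for each cell line.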

[2] = system: R-Luc-6xMS2-A95-MALAT1 reporter; test: Tethering assay, R-Luc-6xMS2-A95-MALAT1 reporter, HEK293T cells; assay type: cell-based, human; settings: MS2-HA-GYF2, HEK293T cells
Method in brief: (§1)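 HEK293T cells transfected with 0.25 µg F-Luc-GFP control plasmid, 0.5 µg R-Luc-6xMS2-A95-MALAT1 reporter (or R-Luc-A95-MALAT1, lacking MS2 sites), 0.25 µg GFP-MBP, and 0.3 µg MS2-HA or 1 µg MS2-HA-GYF2 (wild type or canonical mutant) plasmid. Dual luciferase read 2 d post-transfection. R-Luc normalized to F-Luc, set to 100% for MS2-HA. Mean ± SD of three independent experiments.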

[3] = system: R-Luc-A95-MALAT1 reporter; test: Tethering assay, reporter lacking the MS2-binding sites; assay type: cell-based, human; settings: MS2-HA-GYF2, HEK293T cells
Method in brief: as §1

4EHP–4E-BP1 complex = biological target: T1, 4EHP–4E-BP1 complex (Homo sapiens, UniProt O60573); test: Competition assay, preassembled 4EHP–4E-BP1 complex; assay type: biochemical; settings: competition assay with equimolar GYF2 fragment
T1 sequence (O60573 52-234): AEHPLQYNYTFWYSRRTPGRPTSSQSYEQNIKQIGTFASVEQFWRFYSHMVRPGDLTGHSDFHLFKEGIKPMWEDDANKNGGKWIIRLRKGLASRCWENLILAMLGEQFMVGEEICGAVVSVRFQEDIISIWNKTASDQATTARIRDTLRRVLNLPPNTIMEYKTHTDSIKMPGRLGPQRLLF

[4] = system: R-Luc-5BoxB-A95-MALAT1 reporter; assay type: cell-based, human; settings: λN-HA-4EHP with GFP-MBP or GFP-GYF2, GYF1/2-null HEK293T cells
Method in brief: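 GYF1/2-null and control HEK293T cells were seeded at 0.6 × 10^6 cells per well and lipofected. Each well received 0.25 µg F-Luc-GFP control, 0.5 µg R-Luc-5BoxB-A95-MALAT1 reporter, and 0.3 µg λN-HA or 0.7 µg λN-HA-4EHP. Cells also got 0.25 µg GFP-MBP, 1.8 µg GFP-GYF2 wild type or 1.2 µg C* mutant. Luciferases were read after 2 d. R-Luc/F-Luc was set to 100% for λN-HA. Mean ± SD, three independent experiments.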

[5] = biological target: T2, 4EHP–GYF2 (35–105) complex (Homo sapiens, UniProt O60573+Q6Y7W6); test: ITC, m7GpppG cap analog vs 4EHP–GYF2 complex; assay type: binding; settings: 20 mM HEPES pH 7.5, 200 mM NaCl
T2 sequence (O60573 52-234): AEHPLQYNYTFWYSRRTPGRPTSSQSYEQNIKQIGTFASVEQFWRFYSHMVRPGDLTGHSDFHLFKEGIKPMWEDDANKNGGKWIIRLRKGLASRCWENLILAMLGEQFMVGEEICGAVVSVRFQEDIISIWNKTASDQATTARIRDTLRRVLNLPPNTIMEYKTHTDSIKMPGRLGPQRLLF
T2 sequence (Q6Y7W6 35-105 partner limits assumed): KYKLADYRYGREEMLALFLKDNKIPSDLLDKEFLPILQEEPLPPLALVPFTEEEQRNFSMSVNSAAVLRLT

[6] = biological target: T3, 4EHP RE-LL–4E-BP1 complex (Homo sapiens, UniProt O60573, E149L/R103L); test: Competition assay, preassembled 4EHP RE-LL–4E-BP1 complex; assay type: biochemical; settings: after 60 min of incubation with equimolar GYF2 fragment
T3 sequence (O60573 52-234 R103L/E149L): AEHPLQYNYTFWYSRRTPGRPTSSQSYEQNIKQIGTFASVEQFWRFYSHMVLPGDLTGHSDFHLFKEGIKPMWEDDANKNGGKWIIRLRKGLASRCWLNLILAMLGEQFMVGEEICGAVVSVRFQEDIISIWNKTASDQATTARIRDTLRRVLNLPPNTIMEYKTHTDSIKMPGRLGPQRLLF

Molecule: GYF2 C: GYF2 residues K35–K54, canonical 4EHP-binding region (KYKLADYRYGREEMLALFLK; UniProt Q6Y7W6 35-54, looked up, fragment)
TTP-mediated repression of the ARE reporter, GYF1/2-null cells [1]: No restoration was observed | repression of MS2 reporter expression [2]: still repressed the expression of the R-Luc-6xMS2-A95-MALAT1 reporter as efficiently as wild-type GYF2

B1: GYF2: Hs GIGYF2 Q6Y7W6-1, full-length (1–1299) (protein)
chain: MAAETQTLNFGPEWLRALSSGGSITSPPLSPALPKYKLADYRYGREEMLALFLKDNKIPSDLLDKEFLPILQEEPLPPLALVPFTEEEQRNFSMSVNSAAVLRLTGRGGGGTVVGAPRGRSSSRGRGRGRGECGFYQRSFDEVEGVFGRGGGREMHRSQSWEERGDRRFEKPGRKDVGRPNFEEGGPTSVGRKHEFIRSESENWRIFREEQNGEDEDGGWRLAGSRRDGERWRPHSPDGPRSAGWREHMERRRRFEFDFRDRDDERGYRRVRSGSGSIDDDRDSLPEWCLEDAEEEMGTFDSSGAFLSLKKVQKEPIPEEQEMDFRPVDEGEECSDSEGSHNEEAKEPDKTNKKEGEKTDRVGVEASEETPQTSSSSARPGTPSDHQSQEASQFERKDEPKTEQTEKAEEETRMENSLPAKVPSRGDEMVADVQQPLSQIPSDTASPLLILPPPVPNPSPTLRPVETPVVGAPGMGSVSTEPDDEEGLKHLEQQAEKMVAYLQDSALDDERLASKLQEHRAKGVSIPLMHEAMQKWYYKDPQGEIQGPFNNQEMAEWFQAGYFTMSLLVKRACDESFQPLGDIMKMWGRVPFSPGPAPPPHMGELDQERLTRQQELTALYQMQHLQYQQFLIQQQYAQVLAQQQKAALSSQQQQQLALLLQQFQTLKMRISDQNIIPSVTRSVSVPDTGSIWELQPTASQPTVWEGGSVWDLPLDTTTPGPALEQLQQLEKAKAAKLEQERREAEMRAKREEEERKRQEELRRQQEEILRRQQEEERKRREEEELARRKQEEALRRQREQEIALRRQREEEERQQQEEALRRLEERRREEEERRKQEELLRKQEEEAAKWAREEEEAQRRLEENRLRMEEEAARLRHEEEERKRKELEVQRQKELMRQRQQQQEALRRLQQQQQQQQLAQMKLPSSSTWGQQSNTTACQSQATLSLAEIQKLEEERERQLREEQRRQQRELMKALQQQQQQQQQKLSGWGNVSKPSGTTKSLLEIQQEEARQMQKQQQQQQQHQQPNRARNNTHSNLHTSIGNSVWGSINTGPPNQWASDLVSSIWSNADTKNSNMGFWDDAVKEVGPRNSTNKNKNNASLSKSVGVSNRQNKKVEEEEKLLKLFQGVNKAQDGFTQWCEQMLHALNTANNLDVPTFVSFLKEVESPYEVHDYIRAYLGDTSEAKEFAKQFLERRAKQKANQQRQQQQLPQQQQQQPPQQPPQQPQQQDSVWGMNHSTLHSVFQTNQSNNQQSNFEAVQSGKKKKKQKMVRADPSLLGFSVNASSERLNMGEIETLDDY
repression of MS2 reporter expression [2]: repressed mRNA reporter expression in tethering assays | effect on reporter lacking the MS2-binding sites [3]: did not repress a reporter lacking the MS2-binding sites | competitive advantage over 4E-BP1 for binding to 4EHP (4EHP–4E-BP1 complex): the auxiliary sequences afford GYF2 a competitive advantage over 4E-BP1 for binding to 4EHP | repression of tethered reporter by 4EHP in GYF1/2-null cells [4]: restored by transient expression of wild-type GFP-tagged GYF2

4E-BP1 displaced from 4EHP RE-LL [6]: 40%
B2: GYF2 C+L+NC+A: GYF2 residues K35–T105, complete 4EHP-binding region (peptide)
chain: KYKLADYRYGREEMLALFLKDNKIPSDLLDKEFLPILQEEPLPPLALVPFTEEEQRNFSMSVNSAAVLRLT
modifications: left off: MBP, N-terminal, state not stated | GB1, C-terminal, kept
effect on 4EHP's affinity for the m7GpppG cap analog [5]: did not increase the affinity of 4EHP for an m^7GpppG cap analog
